Source: PubChem BioAssay (The Scripps Research Institute Molecular Screening Center)
Most compounds without a hit are left out; they make up all but 4% or so of the library.
CHO parental Ca = signal in parental CHO cells, OX1R antagonist counter-screen; parental CHO-K1, ATP-induced calcium, Fluo-8 fluorescence; inhibition, % at 5.6 µM; 330,000 compounds, 0.63% hits;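 active = inhibition above that plate's mean sample inhibition plus 3 SD, cut at about 26% in these data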;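 note: 0% = ATP-challenged DMSO wells and 100% = DMSO wells without ATP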
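Test system: parental CHO cells; detection: calcium-sensitive Fluo-8 fluorescence; evaluation: percent inhibition of calcium signal; also added: ATP as calcium-mobilizing challenge; repeats: one well per compound; control set: ATP-challenged DMSO wells low, unchallenged DMSO wells high; compound: single nominal dose of 5.6 µM per compound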
TAAR1 antagonist = human TAAR1 antagonism. AID 624466. 360,000 compounds, 1.5% hits. CHO RD-HGA16 TAAR1, Fluo-8 calcium fluorescence, antagonist. Q96RJ0. inhibition, % at 3 µM;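 active = inhibition above a per-plate cutoff, the mean inhibition of test compounds on that plate plus 3 SD, cut at about 49% in these data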;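 note: 0% = DMSO plus EC80 beta-PEA response and 100% = DMSO alone without agonist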
Target sequence (Q96RJ0 whole entry, looked up): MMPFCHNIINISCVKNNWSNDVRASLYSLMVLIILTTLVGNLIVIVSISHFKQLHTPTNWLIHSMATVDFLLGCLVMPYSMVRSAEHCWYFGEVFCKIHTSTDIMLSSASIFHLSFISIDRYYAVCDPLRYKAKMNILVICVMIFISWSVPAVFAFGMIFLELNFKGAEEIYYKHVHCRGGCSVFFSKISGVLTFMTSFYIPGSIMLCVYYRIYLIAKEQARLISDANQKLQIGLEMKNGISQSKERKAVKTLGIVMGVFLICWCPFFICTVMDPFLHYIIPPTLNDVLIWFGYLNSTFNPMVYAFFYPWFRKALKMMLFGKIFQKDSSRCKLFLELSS
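Material: CHO RD-HGA16 cells bearing hTAAR1; compound dosing: one-point dosing, 3 µM nominal final; schedule: dye loading 75 min at 37 °C, then 30 min room temperature; measured by: calcium fluorescence with Fluo-8; control set: vehicle and agonist controls; replication: n of 1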
OX1R antag-1 = blocks the human orexin 1 receptor. O43613. CHO/OX1R cells, Fluo-8 calcium fluorescence, orexin A. inhibition, % at 5 µM. 330,000 compounds, 0.43% hits. AID 434989;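 active = inhibition above its plate's threshold, mean inhibition of all tested compounds on the plate plus 3 SD, cut at about 37% in these data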;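 note: 0% = orexin A challenge wells and 100% = SB-334867-A antagonist wells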
OX1R antag-2 = antagonists of human orexin 1 receptor (OX1R) | O43613 | OX1R-expressing cells, FRET antagonist read-out | inhibition, % at 6.6 µM | 330,000 compounds, 1.8% hits | AID 485270; in the data active = inhibition mostly above about 38%, no sharp cut-off; inactive = mostly below about 40%;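 note: 0% = agonist challenge alone and 100% = reference antagonist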
TAAR1 ag = human TAAR1 agonism. activation, % at 3 µM. 360,000 compounds, 0.99% hits. AID 624467. Q96RJ0. CHO RD-HGA16 TAAR1, Fluo-8 calcium fluorescence; vehicle wells 0%, saturating PEA agonist 100%;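 active = activation above the mean activation of all test compounds in the run plus 3 SD, cut at about 38% in these data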
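Repeats: no replicates (n 1) | Material: CHO-derived RD-HGA16 cells with stable Gα16 and human TAAR1 | Technique: Kinetic Fluo-8 calcium fluorescence | Schedule: 17-24 h seeding, 75 min 37 °C dye, 30 min RT | Evaluation: % activation from peak over basal fluorescence ratio, DMSO-to-PEA scaled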
nonsel antag count = counter-screen for TAAR1 antagonists: nonselective antagonists | shares compounds with TAAR1 antagonist | 2,400 compounds, 77% hits | inhibition, % at 3 µM | AID 651780 | counterscreen cell line, calcium fluorescence, antagonist mode; in the data active = inhibition above about 22%;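 note: CHO-Ga16 host cells stimulated with ATP at an EC80 level; 0% = agonist EC80 plus vehicle and 100% = vehicle without agonist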
TAAR1 antag conf = human TAAR1 antagonism, confirmed; shares compounds with TAAR1 antagonist; TAAR1-expressing cells, fluorescence antagonist read-out; inhibition, % at 3 µM; 2,400 compounds, 40% hits; AID 651785; in the data active = inhibition above about 49%;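 note: CHO-Ga16 host cells challenged with agonist PEA near its EC80; 0% = agonist at EC80 plus vehicle and 100% = vehicle with no agonist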
Ga16 ag counter = nonselective Ga16 agonist in TAAR1 antagonist counter-screen. shares compounds with TAAR1 antagonist. Ga16-expressing cells, calcium fluorescence, agonist counterscreen. activation, % at 3 µM. 2,400 compounds, 18% hits. AID 651953; in the data active = activation above about 12%;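 note: 0% = vehicle wells and 100% = saturating stimulus response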
TAAR1 ag count = TAAR1 agonism, antagonist counter-screen; activation, % at 3 µM; 2,400 compounds, 2% hits; AID 651955; hTAAR1 cell line, fluorescence activation, agonist mode; shares compounds with TAAR1 antagonist; in the data active = activation above about 37%;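 note: CHO cells stably expressing TAAR1 with calcium dye readout; 0% = DMSO vehicle and 100% = full agonist response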
Active calls of the source: *; . = no result given.

SMILES	CHO parental Ca	TAAR1 antagonist	OX1R antag-1	OX1R antag-2	TAAR1 ag	nonsel antag count	TAAR1 antag conf	Ga16 ag counter	TAAR1 ag count
C[C@H]1CNC(=O)c2c(C(=O)N3CCN(C(=O)OC(C)(C)C)CC3)ncn21	.	12	.	.	0	.	.	.	.
CCOc1ccccc1CN1CCNC(=O)C1CC(=O)NCc1nccn1CC (stereo not given)	-13	-16	-5	13	0	.	.	.	.
CCC(C)Sc1cccc(-c2nc3ccc(C)cn3c2NCc2ccccc2)c1 (stereo not given)	49*	91*	61*	44	13	45*	76*	9	12
O=C(Nc1ccccc1N1CCN(C(=O)c2ccccc2)CC1)c1ccc(Cl)cc1	-29	55*	-34	12	5	24*	46	5	1
Cc1ccccc1OCc1nnc(SCC(=O)Nc2ccc3nc(SCC(=O)NC(C)(C)C)sc3c2)n1C	-20	61*	-13	5	22	43*	62*	10	6
CC(C)C(=O)N1CCN(c2ccccc2NC(=S)NC(=O)/C=C/c2ccco2)CC1	-24	51*	-14	12	6	19	46	4	13
Cc1nn(-c2ccccc2)c(C)c1C(=O)OCC(=O)N1c2ccccc2NC(=O)C1(C)C	2	71*	-9	46	19	40*	53*	9	9
CCOc1ccc2c(c1)c1nc3ccccc3nc1n2C	.	-16	.	.	-2	.	.	.	.
COc1cccc(NS(=O)(=O)c2cc(C)sc2C)c1	-9	4	5	10	10	.	.	.	.
Cc1ccc(C(=O)N2CCC3(CC2)Oc2ccc(Cl)cc2C(=O)C32CC(c3cccnc3)=NO2)s1 (stereo not given)	-21	31	-12	27	7	.	.	.	.
CC(C)(C)NC(=O)CSc1nc2ccc(NC(=O)CSc3nnnn3Cc3ccccc3)cc2s1	37*	49*	42	66	15	36*	26	10	5
O=C(CCl)Nc1cn(-c2ccccc2)nc1-c1ccccc1	-10	6	-6	19	0	.	.	.	.
COc1ccc(C(=O)N2CCC2)cc1S(=O)(=O)NCc1ccc(Cl)cc1	-13	-12	-7	-1	10	.	.	.	.
Cc1cccc(C(=O)Oc2ccc(/C=N/NC(=O)c3ccc(O)cc3)cc2)c1	.	73*	.	.	13	37*	54*	10	17
Cc1cc(C(=O)Nc2cccc(NC(=O)c3ccco3)c2)ccc1[N+](=O)[O-]	.	58*	.	.	11	14	26	8	4
CCOC(=O)C(C)Oc1ncnc2cccc(F)c12 (stereo not given)	-4	6	1	1	0	.	.	.	.
CC(=O)c1ccc(N2CCN(C(=O)CCCn3c(=O)[nH]c4ccc(Br)cc4c3=O)CC2)cc1	-1	67*	-14	16	8	37*	54*	11	6
COc1ccc(S(=O)(=O)N2CCCc3nc(-c4ccccc4)ccc32)cc1	.	-4	.	.	2	.	.	.	.
CC1(C)c2[nH]c3ccccc3c2C[C@@H]2C(=O)N(c3ccc(F)cc3F)C(=O)N21	-9	61*	-12	17	30	40*	52*	17*	25
COc1ccc(CCNC(=O)c2cc(-c3cc(Cl)ccc3O)n[nH]2)cc1OC	-1	61*	-14	26	14	39*	54*	13*	15
COCc1cc(N2CCN(C(=O)OC(C)(C)C)C[C@@H]2C)ccc1N1CC[C@H](O)C1	.	12	.	.	2	.	.	.	.
CCC(C)(C)NC(=O)CN(C(=O)C(=O)Nc1ccc2c(c1)OCCO2)N1CCOCC1	-5	-13	-15	-7	0	.	.	.	.
C[C@H]1[C@@H]2C[C@@]3(O[C@H](c4ccc(C(F)(F)F)cc4)N=C3C[C@@H]1c1ccccc1)N(Cc1ccncc1)C2=O	.	-29	.	.	2	.	.	.	.
CCn1c(SCC(=O)Nc2ccccc2N2CCCCC2)nc2c1c(=O)n(C)c(=O)n2C	-11	55*	-29	21	13	27*	47	10	10
CC(C)C(NC(=O)c1c(F)cccc1F)C(=O)N1CCN(c2ccccc2F)CC1 (stereo not given)	-24	-6	-34	8	0	.	.	.	.
SMILES	CHO parental Ca	TAAR1 antagonist	OX1R antag-1	OX1R antag-2	TAAR1 ag	nonsel antag count	TAAR1 antag conf	Ga16 ag counter	TAAR1 ag count
CCOC(=O)c1sc(NC(=O)C(CC)OC(=O)C(CC(C)C)NC(=O)c2ccccc2)nc1C (stereo not given)	-29	65*	-27	16	11	39*	57*	7	4
O=C(NCCOc1ccccc1)c1ccccc1Cl	3	-2	-13	-8	0	.	.	.	.
CCOC(=O)C1(C)CCN1C(=O)COc1ccc(C(C)(C)C)cc1 (stereo not given)	.	-17	.	.	4	.	.	.	.
COc1cccc(CN2CCN(C(=O)c3cc(-c4cccnc4)nc4ccc(C)cc34)CC2)c1	-18	66*	-17	27	14	27*	48	9	8
COc1cc(C(C)=O)ccc1OCC(=O)Nc1ccccc1N1CCCCC1	-55	55*	-49	18	3	9	37	3	9
COc1ccc(-n2nnnc2CNC(=O)C2CC(=O)N(c3ccc(Cl)cc3)C2)cc1 (stereo not given)	-29	-8	-20	11	-2	.	.	.	.
O=C(NCCCCc1ccccc1)c1cccc(NC(=O)C2CCC2)c1	.	13	.	.	5	.	.	.	.
Cc1cc(C)n(CCCN2C(=O)c3cccc4cccc(c34)C2=O)n1	-17	7	-23	28	4	.	.	.	.
COc1ccccc1-c1cc(NC(C)=O)c2ncc(-c3ccccc3)n2c1	.	56*	.	.	4	24*	41	21*	37
CC1=C(C(=O)N2CCCCCC2)CC(CC(=O)NCCc2ccccn2)C(=O)N1CCCN1CCCC1=O (stereo not given)	.	5	.	.	14	.	.	.	.
CC(C)[C@H](NC(=O)c1ccccc1)C(=O)OCC(=O)c1ccc(S(=O)(=O)N2CCCCC2)cc1	-19	-12	-30	12	1	.	.	.	.
COCCn1ccc2c(OCC(=O)Nc3ccccc3OC)cccc2c1=O	-18	58*	-23	34	8	27*	41	8	5
Cc1ccc(NC(=O)CCn2c(=O)c3cccn3c3ccccc32)c(C)c1	-11	12	-30	8	2	.	.	.	.
COc1ccccc1/C=C/C(=O)NC(=S)NC(C)C	-26	59*	-15	21	6	19	44	10	19
O=C(CC(=O)c1ccccc1)Nc1cc([N+](=O)[O-])ccc1Cl	0	77*	-6	17	20	35*	55*	11	11
O=C(CSc1cccs1)Nc1cccc2ccccc12	-11	23	-3	29	2	.	.	.	.
COC(=O)C1=C(C)N(C)C(=NCc2cccc(C(F)(F)F)c2)NC1c1ccccc1C(F)(F)F (stereo not given)	.	26	.	.	11	.	.	.	.
S=C(NC1CCCCC1)N(CCc1nc2ccccc2[nH]1)C1CCCC1	-24	54*	-21	6	10	28*	37	6	1
